≈ marks a conversion by molar mass, not a printed value.
How the values were obtained:
[1] = Protein binding in rat assessed as as fraction unbound at 5 uM by rapid equilibrium dialysis method; assay type: ADME; settings: plasma
[2] = biological target: Mitogen-activated protein kinase 15 (Homo sapiens) (UniProt Q8TD08); assay: Inhibition of human MAPK15 assessed as remaining enzyme activity at 1 uM by KINOMEscan assay
Method in brief: (§1)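 scanMAX KINOMEscan panel of 392 nonmutant kinases, compound tested at 1 μM. Result expressed as percent of control (POC). S(10) and S(1) scores are the fraction of kinases with POC below 10% and below 1%.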

[3] = biological target: Casein kinase I isoform delta (Homo sapiens) (UniProt P48730); assay: Inhibition of full-length human CSNK1D expressed in bacterial system assessed as remaining enzyme activity at 1 uM by KINOMEscan assay; method in brief: as §1
[4] = Cytotoxicity against human KMS-12-BM cells after 72 hrs by cell titer-glo luminescence assay; assay type: functional, cell-based
[5] = biological target: Dual specificity tyrosine-phosphorylation-regulated kinase 1A (Homo sapiens) (UniProt Q13627); assay: Inhibition of human DYRK1A assessed as remaining enzyme activity at 1 uM by KINOMEscan assay; method in brief: as §1
[6] = biological target: Serine/threonine-protein kinase pim-2 (Homo sapiens, UniProt Q9P1W9); assay: Inhibition of human PIM2 assessed as remaining enzyme activity at 1 uM by KINOMEscan assay
Method in brief: (§2)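 Profiled at 1 μM compound across a scanMAX KINOMEscan panel of 392 nonmutant kinases. Activity is reported as percent-of-control (POC). Panel-wide S(10) and S(1) selectivity scores are the fraction of kinases with POC below 10% and below 1%.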

[7] = biological target: Mitogen-activated protein kinase kinase kinase 19 (Homo sapiens) (UniProt Q56UN5); assay: Inhibition of human YSK4 assessed as remaining enzyme activity at 1 uM by KINOMEscan assay; method in brief: as §1
[8] = biological target: Homeodomain-interacting protein kinase 2 (Homo sapiens) (UniProt Q9H2X6); assay: Inhibition of human HIPK2 assessed as remaining enzyme activity at 1 uM by KINOMEscan assay; method in brief: as §1
[9] = biological target: Casein kinase I isoform gamma-2 (Homo sapiens) (UniProt P78368); assay: Inhibition of full-length human CSNK1G2 expressed in bacterial system assessed as remaining enzyme activity at 1 uM by KINOMEscan assay; method in brief: as §1
[10] = biological target: Serine/threonine-protein kinase PIM (Homo sapiens, UniProt P11309+Q9P1W9+Q86V86); assay: Inhibition of Pim1/2 in human KMS-12-BM cells assessed as phosphorylation of full-length BAD protein at Ser-112 incubated for 110 mins by flow cytometric analysis in presence of 20% FBS; assay type: cell-based
Method in brief: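 Cell assay in KMS-12-BM, a multiple myeloma line with relatively high endogenous Pim-1/2. Pim-dependent phosphorylation of full-length endogenous BAD at Ser-112 measured.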

[11] = Antitumor activity against human KMS-12-BM cells xenografted in SCID-beige mouse at 100 mg/kg, po qd relative to vehicle control; assay type: functional; settings: read-out: TGI
Method in brief: (§3)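 Mouse KMS-12-BM xenograft efficacy study running 16 days. Oral dosing once daily at 10, 25, 50 or 100 mg/kg. Tumor volume compared with vehicle-treated controls.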

[12] = biological target: Dual specificity protein kinase CLK2 (Homo sapiens) (UniProt P49760); assay: Inhibition of human CLK2 assessed as remaining enzyme activity at 1 uM by KINOMEscan assay; method in brief: as §1
[13] = Equilibrium solubility of compound in PBS by HPLC analysis; assay type: physicochemical
[14] = Volume of distribution at steady state in Sprague-Dawley rat at 2 mg/kg, iv; assay type: ADME, organism-based; settings: in vivo, read-out: Vdss
Method in brief: (§4)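 Pharmacokinetics in male Sprague–Dawley rats. Clearance also expressed as a percentage of liver blood flow. Oral bioavailability determined.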

Mus musculus [15] = assay: Toxicity in human KMS-12-BM cells xenografted SCID-beige mouse assessed as effect on body weight at 10 to 100 mg/kg, po qd; assay type: organism-based; settings: in vivo
Method in brief: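 Tolerability followed in KMS-12-BM xenograft mice given oral doses once daily at 10, 25, 50 or 100 mg/kg over a 16-day efficacy study. Body weight monitored throughout.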

[16] = biological target: Casein kinase II subunit alpha (Homo sapiens) (UniProt P68400); assay: Inhibition of full-length human CSNK2A1 expressed in mammalian system assessed as remaining enzyme activity at 1 uM by KINOMEscan assay; method in brief: as §1
KMS-12-BM = assay: Antitumor activity against human KMS-12-BM cells xenografted in orally dosed SCID-beige mouse administered as qd relative to vehicle control; assay type: functional, organism-based; method in brief: as §3
[17] = biological target: Serine/threonine-protein kinase pim-3 (Homo sapiens) (UniProt Q86V86); assay: Inhibition of human PIM3 assessed as remaining enzyme activity at 1 uM by KINOMEscan assay; method in brief: as §2
[18] = biological target: Casein kinase II subunit alpha (Homo sapiens) (UniProt P68400); assay: Inhibition of full-length human CSNK2A2 expressed in mammalian system assessed as remaining enzyme activity at 1 uM by KINOMEscan assay; method in brief: as §1
[19] = biological target: Myosin light chain kinase family member 4 (Homo sapiens) (UniProt Q86YV6); assay: Inhibition of human MYLK4 assessed as remaining enzyme activity at 1 uM by KINOMEscan assay; method in brief: as §1
[20] = biological target: Dual specificity protein kinase CLK1 (Homo sapiens) (UniProt P49759); assay: Inhibition of human CLK1 assessed as remaining enzyme activity at 1 uM by KINOMEscan assay; method in brief: as §1
Mus musculus [21] = assay: In vivo inhibition of Pim1/2-mediated BAD protein phosphorylation at Ser-112 in human KMS-12-BM cells xenografted in SCID-beige mouse assessed as pBAD level at 50 mg/kg, po administered as single dose measured after 6 hrs by meso scale discovery assay; assay type: functional; parameters: scale not given: the % may be the effect or the level left
Method in brief: (§5)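 KMS-12-BM xenograft mice given a single oral dose of 25, 50 or 100 mg/kg. Tumor Ser-112 pBAD measured at time points through 16 h postdose. EC50 obtained by fitting all individual total plasma concentration–pBAD response data. Unbound value derived from mouse plasma fraction unbound.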

Rattus norvegicus = assay: Clearance in Sprague-Dawley rat at 2 mg/kg, iv relative to hepatic blood flow; assay type: ADME, organism-based, Liver; settings: in vivo; method in brief: as §4
[22] = Half life in Sprague-Dawley rat at 2 mg/kg, iv; assay type: ADME, organism-based; settings: in vivo; method in brief: as §4
Mus musculus [23] = assay: In vivo inhibition of Pim1/2-mediated BAD protein phosphorylation at Ser-112 in human KMS-12-BM cells xenografted in SCID-beige mouse assessed as pBAD level at 100 mg/kg, po administered as single dose measured after 6 hrs by meso scale discovery assay; assay type: functional; parameters: scale not given: the % may be the effect or the level left; method in brief: as §5
[24] = biological target: Serine/threonine-protein kinase pim-1 (Homo sapiens, UniProt P11309); assay: Inhibition of human full-length Pim1 expressed in Escherichia coli assessed as phosphorylation of biotinylated BAD peptide at Ser-112 preincubated for 30 mins followed by substrate addition measured after 1 hr by HTRF assay
[25] = Drug metabolism in rat liver microsomes assessed as compound turnover at 1 uM incubated for 30 mins; assay type: ADME; settings: read-out: Drug metabolism
[26] = Clearance in Sprague-Dawley rat at 2 mg/kg, iv; assay type: ADME, organism-based; settings: in vivo; method in brief: as §4
Mus musculus [27] = assay: In vivo inhibition of Pim1/2-mediated BAD protein phosphorylation at Ser-112 in human KMS-12-BM cells xenografted in SCID-beige mouse assessed as pBAD level at 50 mg/kg, po administered as single dose measured after 16 hrs by meso scale discovery assay; assay type: functional; parameters: scale not given: the % may be the effect or the level left; method in brief: as §5
[28] = Drug metabolism in human liver microsomes assessed as compound turnover at 1 uM incubated for 30 mins; assay type: ADME; settings: read-out: Drug metabolism

Sequence of Casein kinase II subunit alpha (Homo sapiens) (P68400 whole entry, looked up): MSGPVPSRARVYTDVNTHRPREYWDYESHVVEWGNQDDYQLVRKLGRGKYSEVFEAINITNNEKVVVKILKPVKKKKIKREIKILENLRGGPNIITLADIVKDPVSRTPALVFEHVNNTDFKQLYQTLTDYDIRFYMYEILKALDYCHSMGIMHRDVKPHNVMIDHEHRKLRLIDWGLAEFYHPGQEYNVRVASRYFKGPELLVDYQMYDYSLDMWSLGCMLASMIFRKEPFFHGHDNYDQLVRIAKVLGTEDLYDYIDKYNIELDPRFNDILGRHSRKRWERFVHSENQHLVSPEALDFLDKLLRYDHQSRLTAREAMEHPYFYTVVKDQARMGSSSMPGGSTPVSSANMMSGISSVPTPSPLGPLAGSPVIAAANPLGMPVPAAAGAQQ
Sequence of Casein kinase I isoform delta (Homo sapiens) (P48730 whole entry, looked up, canonical isoform): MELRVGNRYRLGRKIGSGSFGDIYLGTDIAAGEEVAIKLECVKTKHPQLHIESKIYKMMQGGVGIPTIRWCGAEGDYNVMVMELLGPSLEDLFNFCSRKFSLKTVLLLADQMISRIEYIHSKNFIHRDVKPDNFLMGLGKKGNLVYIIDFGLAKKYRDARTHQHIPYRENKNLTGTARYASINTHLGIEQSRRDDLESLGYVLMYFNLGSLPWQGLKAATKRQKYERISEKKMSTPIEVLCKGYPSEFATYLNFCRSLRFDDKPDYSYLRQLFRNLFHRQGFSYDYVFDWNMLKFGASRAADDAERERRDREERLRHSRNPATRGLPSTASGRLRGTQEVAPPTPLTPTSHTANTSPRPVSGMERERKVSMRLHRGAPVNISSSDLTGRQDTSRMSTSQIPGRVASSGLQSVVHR
Sequence of Myosin light chain kinase family member 4 (Homo sapiens) (Q86YV6 whole entry): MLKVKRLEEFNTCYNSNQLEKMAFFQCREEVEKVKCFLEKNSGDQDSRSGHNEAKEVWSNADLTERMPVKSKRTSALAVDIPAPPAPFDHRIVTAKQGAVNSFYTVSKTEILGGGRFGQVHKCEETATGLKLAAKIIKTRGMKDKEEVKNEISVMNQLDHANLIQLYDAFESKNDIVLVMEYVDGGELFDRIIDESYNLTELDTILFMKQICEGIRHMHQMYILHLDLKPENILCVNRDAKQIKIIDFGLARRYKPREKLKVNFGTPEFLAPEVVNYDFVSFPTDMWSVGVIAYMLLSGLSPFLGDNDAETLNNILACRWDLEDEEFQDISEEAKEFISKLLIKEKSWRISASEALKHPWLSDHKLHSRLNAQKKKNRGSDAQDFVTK
Sequence of Casein kinase I isoform gamma-2 (Homo sapiens) (P78368 whole entry, looked up, canonical isoform): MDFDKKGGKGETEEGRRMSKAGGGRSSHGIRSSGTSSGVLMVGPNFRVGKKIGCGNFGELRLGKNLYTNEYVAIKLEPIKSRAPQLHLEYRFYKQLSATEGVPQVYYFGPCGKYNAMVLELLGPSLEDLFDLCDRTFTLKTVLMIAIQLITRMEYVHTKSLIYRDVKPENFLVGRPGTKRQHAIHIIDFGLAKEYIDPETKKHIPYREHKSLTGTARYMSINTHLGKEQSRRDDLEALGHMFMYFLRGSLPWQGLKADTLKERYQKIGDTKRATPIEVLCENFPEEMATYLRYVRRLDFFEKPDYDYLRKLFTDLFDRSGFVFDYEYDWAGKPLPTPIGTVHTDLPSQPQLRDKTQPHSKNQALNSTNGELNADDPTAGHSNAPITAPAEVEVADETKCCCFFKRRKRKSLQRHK
Sequence of Mitogen-activated protein kinase 15 (Homo sapiens) (Q8TD08 whole entry): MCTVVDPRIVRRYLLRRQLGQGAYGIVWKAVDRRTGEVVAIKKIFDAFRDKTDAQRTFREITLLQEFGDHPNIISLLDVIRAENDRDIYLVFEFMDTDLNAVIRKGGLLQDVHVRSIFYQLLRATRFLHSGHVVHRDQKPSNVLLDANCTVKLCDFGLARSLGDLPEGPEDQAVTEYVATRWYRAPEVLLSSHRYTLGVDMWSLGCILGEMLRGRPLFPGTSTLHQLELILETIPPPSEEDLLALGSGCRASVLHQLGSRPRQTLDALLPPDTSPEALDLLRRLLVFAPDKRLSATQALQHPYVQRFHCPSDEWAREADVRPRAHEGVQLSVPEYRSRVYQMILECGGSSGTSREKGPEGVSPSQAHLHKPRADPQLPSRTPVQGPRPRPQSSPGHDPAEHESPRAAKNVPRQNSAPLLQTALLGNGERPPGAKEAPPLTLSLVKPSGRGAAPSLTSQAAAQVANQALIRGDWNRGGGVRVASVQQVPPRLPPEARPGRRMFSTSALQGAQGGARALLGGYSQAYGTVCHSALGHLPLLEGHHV
Sequence of Dual specificity protein kinase CLK2 (Homo sapiens) (P49760 whole entry, looked up): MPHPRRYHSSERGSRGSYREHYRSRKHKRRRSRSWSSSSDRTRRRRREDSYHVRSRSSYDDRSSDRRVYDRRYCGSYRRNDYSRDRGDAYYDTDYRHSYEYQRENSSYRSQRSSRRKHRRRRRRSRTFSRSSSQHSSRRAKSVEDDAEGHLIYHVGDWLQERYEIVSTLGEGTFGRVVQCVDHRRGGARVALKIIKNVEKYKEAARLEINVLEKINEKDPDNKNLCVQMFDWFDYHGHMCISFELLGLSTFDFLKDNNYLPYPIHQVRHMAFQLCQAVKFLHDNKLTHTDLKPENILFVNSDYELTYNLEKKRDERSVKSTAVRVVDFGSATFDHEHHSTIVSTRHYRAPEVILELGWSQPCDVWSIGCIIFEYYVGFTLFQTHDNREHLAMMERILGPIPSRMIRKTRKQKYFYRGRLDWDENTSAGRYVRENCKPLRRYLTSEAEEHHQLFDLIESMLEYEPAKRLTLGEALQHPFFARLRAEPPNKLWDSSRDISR
Sequence of Serine/threonine-protein kinase pim-2 (Q9P1W9 whole entry, looked up): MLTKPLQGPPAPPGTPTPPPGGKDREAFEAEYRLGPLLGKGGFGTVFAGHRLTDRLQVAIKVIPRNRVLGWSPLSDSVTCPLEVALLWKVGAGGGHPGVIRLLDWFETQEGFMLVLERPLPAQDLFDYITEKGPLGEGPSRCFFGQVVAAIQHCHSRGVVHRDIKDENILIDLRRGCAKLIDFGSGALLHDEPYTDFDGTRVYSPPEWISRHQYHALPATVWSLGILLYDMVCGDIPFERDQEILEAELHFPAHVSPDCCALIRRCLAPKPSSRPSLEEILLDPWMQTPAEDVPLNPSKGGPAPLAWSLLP
Sequence of Mitogen-activated protein kinase kinase kinase 19 (Homo sapiens) (Q56UN5 whole entry): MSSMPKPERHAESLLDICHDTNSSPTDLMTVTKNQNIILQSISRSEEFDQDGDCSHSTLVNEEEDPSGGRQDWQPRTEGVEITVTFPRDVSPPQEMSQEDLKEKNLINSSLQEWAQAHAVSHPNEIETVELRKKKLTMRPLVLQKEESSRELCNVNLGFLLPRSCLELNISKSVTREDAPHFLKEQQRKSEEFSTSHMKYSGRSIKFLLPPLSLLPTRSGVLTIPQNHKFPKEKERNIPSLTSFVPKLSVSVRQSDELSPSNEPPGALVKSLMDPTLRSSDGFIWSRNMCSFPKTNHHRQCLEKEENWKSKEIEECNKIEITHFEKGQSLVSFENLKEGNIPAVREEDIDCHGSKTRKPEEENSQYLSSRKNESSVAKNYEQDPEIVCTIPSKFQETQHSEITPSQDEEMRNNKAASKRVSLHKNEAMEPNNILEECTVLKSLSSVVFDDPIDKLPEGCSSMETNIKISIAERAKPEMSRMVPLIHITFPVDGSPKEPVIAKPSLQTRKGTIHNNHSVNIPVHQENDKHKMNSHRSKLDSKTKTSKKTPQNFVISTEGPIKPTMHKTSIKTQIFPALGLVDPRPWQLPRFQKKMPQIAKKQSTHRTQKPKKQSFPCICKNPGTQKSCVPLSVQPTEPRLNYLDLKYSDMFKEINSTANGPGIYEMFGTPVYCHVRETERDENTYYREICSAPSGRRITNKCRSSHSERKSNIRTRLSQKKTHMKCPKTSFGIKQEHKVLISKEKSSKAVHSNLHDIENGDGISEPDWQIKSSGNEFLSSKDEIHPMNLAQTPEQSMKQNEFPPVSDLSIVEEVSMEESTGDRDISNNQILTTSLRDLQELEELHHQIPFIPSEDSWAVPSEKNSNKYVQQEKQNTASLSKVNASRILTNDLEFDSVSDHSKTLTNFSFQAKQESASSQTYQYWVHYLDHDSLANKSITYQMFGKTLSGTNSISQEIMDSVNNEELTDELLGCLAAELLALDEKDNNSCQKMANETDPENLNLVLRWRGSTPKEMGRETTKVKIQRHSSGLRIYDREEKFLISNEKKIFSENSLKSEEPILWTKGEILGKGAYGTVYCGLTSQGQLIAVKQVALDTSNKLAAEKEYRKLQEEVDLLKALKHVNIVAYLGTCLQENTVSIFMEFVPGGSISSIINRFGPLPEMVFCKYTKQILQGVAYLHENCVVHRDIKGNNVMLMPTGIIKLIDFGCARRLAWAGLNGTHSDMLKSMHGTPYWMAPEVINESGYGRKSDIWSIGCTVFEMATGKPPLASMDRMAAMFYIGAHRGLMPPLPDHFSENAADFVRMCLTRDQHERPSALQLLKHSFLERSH
Sequence of Serine/threonine-protein kinase pim-1 (P11309 whole entry): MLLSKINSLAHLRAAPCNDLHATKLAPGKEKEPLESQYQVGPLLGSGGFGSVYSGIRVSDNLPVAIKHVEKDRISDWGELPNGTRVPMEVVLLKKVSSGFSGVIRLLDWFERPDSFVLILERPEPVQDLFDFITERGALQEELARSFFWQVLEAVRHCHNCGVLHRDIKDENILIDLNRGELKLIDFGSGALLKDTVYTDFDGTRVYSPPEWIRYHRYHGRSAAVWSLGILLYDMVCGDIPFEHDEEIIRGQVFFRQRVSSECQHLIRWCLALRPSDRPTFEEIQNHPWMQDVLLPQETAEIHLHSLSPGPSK

- fraction unbound at 5 µM [1]: 0.007
- Activity [3]: < 10%
- Activity [5]: < 10%
- Activity [6]: < 10%
- Activity [7]: < 10%
- Activity [8]: < 10%
- Activity [9]: < 10%
- IC50 [10]: 25 nM
- Activity [12]: < 10%
- solubility thermodynamic [13]: 40 µM (≈ 14.4 µg/mL)
- Vd [14]: 1.5 L/kg
- Activity [16]: < 10%
- Activity [17]: < 10%
- Activity [18]: < 10%
- Activity [19]: < 10%
- Activity [20]: < 10%
- CL (Rattus norvegicus): 14%
- half-life [22]: 4 h
- IC50 [24]: 0.3 nM
- metabolised at 0.5 h, 1 µM [25]: 39%
- clearance [26]: 7.83 mL/min/kg
- metabolised at 0.5 h, 1 µM [28]: 24%
Structure (SMILES): Cc1nc2cccc3c2nc1N[C@H](C)/C=C\C[C@H]1CNC(=O)c2cc-3[nH]c21
- Activity [2]: < 10%
- IC50 [4]: 151 nM
- inhibition in vivo at 100 mg/kg [11]: 100%
- Activity (Mus musculus [15]): Non-toxic
- TGI (KMS-12-BM): Dose-dependent effect
- Activity (Mus musculus [21]): 60%
- Activity (Mus musculus [23]): 66%
- Activity (Mus musculus [27]): 8%

From ChEMBL document CHEMBL3808325, “Discovery and Optimization of Macrocyclic Quinoxaline-pyrrolo-dihydropiperidinones as Potent Pim-1/2 Kinase Inhibitors” (ACS Med Chem Lett, 2016)
